From the RNAGym collection of RNA variant scans (doi:10.1126/science.aae0568)
Variants at the floor of the assay were thinned out.

B1: tRNA (parent)
chain: GUUCCGUUGGCGUAAUGGUAACGCGUCUCCCUCCUAAGGAGAAGACUGCGGGUUCGAGUCCCGUACGGAACG

Variants of: B1
Assay: yeast fitness relative to wild type (ratio to wild type); higher = fitter; tRNA-Arg(CCU), competitive growth, 37 C, YPD
Procedure, shortened: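 Start and end populations of a pooled competition were compared by 100-nucleotide paired-end sequencing of gene amplicons. The Saccharomyces cerevisiae strains carried tRNA-Arg(CCU) gene variants at the native genomic locus, synthesised with a 3% per-site mutation rate at 69 sites, and competed in YPD at 37°C for 24 hours in six parallel replicates. Darwinian fitness relative to wild type was based on the change in genotype frequencies. Genotypes required ≥ 100 starting reads, and estimates < 0.5 were set to 0.5.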

Question: With GUUCCGUUAGCGUAAUGGUAACGCGUCUCCCUCCUAAGGAGCAGACUGCGGGUUCGAGUCCCGUAUGGAACG [G9A A42C C66U] as the variant, how does the yeast fitness read?
Answer: 0.543

Question: With GUUCCGUUAGGGUAAUGGCAACGCGUCUCCCUCCUAAGGAGAAGACUGCGGGUUAGAGUCCCGUACGGAACG [G9A C11G U19C C55A] as the variant, how does the yeast fitness read?
Answer: ≤ 0.5

Question: Which yeast fitness does the source give for GUUCCGUUAGCGUAAUGGUAACGCGUCUCCCUCCUUAGAAGAAGACUGCGGGUUCGAGUCCCGUACAGAACG [G9A A36U G39A G67A] here?
Answer: ≤ 0.5

Question: For GUUCCGUGGGCGUAAUGGUAACGCAUCUCCCUCCUAAGGAGAAGACUGCGGGUUCGAGUCCCGUACGGACCG [U8G G25A A70C], which yeast fitness is on record?
Answer: 0.544

Question: With GUUCCGUUAGCGUCAUGGUAACGCGUCUCCCUCCCAAGGAGAAGACUGCGGGUUCGAGUCCCGUACGGAACG [G9A A14C U35C] as the variant, how does the yeast fitness read?
Answer: ≤ 0.5

Question: For GUUCCGUUAGCGUUAUGGUAUCGCGUCUCCCUCCUAAGGAGAAGACUGCGGGUUCGAGUCCCGUACGGCACG [G9A A14U A21U A69C], which yeast fitness is on record?
Answer: 0.755

Question: For GUUCCGUGGGCGUAAUGGUAACGCGACUCCCUCCUAAGGAGAAGACUGCGGGUUCGAGUCCCGUAUCGAACG [U8G U26A C66U G67C], which yeast fitness is on record?
Answer: 0.847

Question: Which yeast fitness does the source give for GUUCCGUGGGCGUAAUGGUAACGCGUCUCCCUCCUAAGGAGAAGACUGUGGGUUUGAGUCCCGUACGGAACG [U8G C49U C55U] here?
Answer: 0.549

Question: With GUUCCGUGGGCGUAAUGAUAACGCGUCUCCCUCCUAAGGAGAAGACUGCCGGUUCGAGUCCCGUUCGGAACG [U8G G18A G50C A65U] as the variant, how does the yeast fitness read?
Answer: 0.513

Question: Which yeast fitness does the source give for GUUCCGUUAGCGUUAUGGUACCGCGUCUCCCUCCUAAGGAGAAGACUGCGGGUUCGAGUCCCGUACGGAACG [G9A A14U A21C] here?
Answer: 0.577

Question: With GUUCCGUUAGAGUCAAGGUAACGCGUCUCCAUCCUAAGGAGAAGACUGCGGGUUCGAGUCCUGUACGGAACG [G9A C11A A14C U16A C31A C62U] as the variant, how does the yeast fitness read?
Answer: ≤ 0.5

Question: With GUUCCGUGGGCGUAAUGGUAACGCGUCUCCCUCCUAAGGAGAAGACUGCGAGUUCGAGUCCCGUUCGGAACG [U8G G51A A65U] as the variant, how does the yeast fitness read?
Answer: ≤ 0.5

Question: Which yeast fitness does the source give for GUUCCGUUAGAGUAAUGGUUACGCGUCUCCCUCCUAAGGAGAAGACUGCGGGUUCGAGUCUCGUACGGAACG [G9A C11A A20U C61U] here?
Answer: 0.559

Question: Which yeast fitness does the source give for GUUCCGUGGGCGUAAUAGUCAGGCGUCUGCCUCGUAAGGAGAAGACUGCGGGUUCGAGUCCCGUACGGAGCG [U8G G17A A20C C22G C29G C34G A70G] here?
Answer: ≤ 0.5

Question: Which yeast fitness does the source give for GUUCCGUUAGCGUUAUGGUAACGCGUCUCCCUCCUAAGGAGAAGAGUGCGGGUUUGAGUCCCGUACGGCACG [G9A A14U C46G C55U A69C] here?
Answer: ≤ 0.5

Question: For GUUCCGUGGGCGUAAUGGUAACCCGUCUCCCUCCUAAGGAGAAGACUGCGGGUUCGAGUCCCGUACGGAACG [U8G G23C], which yeast fitness is on record?
Answer: ≤ 0.5

Question: For GUUCCGUGGGCGUAACGGUAUAGCGUCGCCCUCCUAAGGAGAAGACUGCGGGUUCGAGUCCCGUACGGAACG [U8G U16C A21U C22A U28G], which yeast fitness is on record?
Answer: ≤ 0.5

Question: Which yeast fitness does the source give for GUUCCGUUAGCGUAUUGGUAACGCGUCUCCCUGCUAAGAAGAAGACUGCGGGUUCGAGUCCAGUACGGAACG [G9A A15U C33G G39A C62A] here?
Answer: ≤ 0.5

Question: Which yeast fitness does the source give for GUUCCGUUAGAGUAAUGGUAACGCGUCUCGCUCCUAAGGAGAAGAUUGCGGGUUCGAGUCCCGUACGGAACG [G9A C11A C30G C46U] here?
Answer: ≤ 0.5

Question: Which yeast fitness does the source give for GUUCCGUGGGCGAAAUGGUAACGCGUCUCUCUCCUAAGCAGAAGACUGCGGGUUCGAGUCCCGUACGGAACG [U8G U13A C30U G39C] here?
Answer: ≤ 0.5

Question: For GUUCCGUGGAGGUAAUGGGAACGCGUCUCCCUCCUAAGGGGAAGACUGCGGGUUUGAGUUCCGUACGGAACG [U8G G10A C11G U19G A40G C55U C60U], which yeast fitness is on record?
Answer: 0.511

Question: For GUUCCGUUAGAGUAAUGGUAACGCGUCUCCCUCCUAAGGAGAACACUGCGGGUUCGAGUCCCGUACGGAACG [G9A C11A G44C], which yeast fitness is on record?
Answer: ≤ 0.5

Question: For GUUCCGUGGCCGUAAUGGUAACGCGUCUCCCUCCUAAGGAGAAGACUGCGGGUUCGAGUCCCGUACGGAACG [U8G G10C], which yeast fitness is on record?
Answer: ≤ 0.5

Question: Which yeast fitness does the source give for GUUCCGUGGGCGGAAUGGUAACCCGUCUCCCUCCUAAGGCGAAGACUGCGGGUUCGAGUCCCAUACGGAACG [U8G U13G G23C A40C G63A] here?
Answer: ≤ 0.5

Question: For GUUCCGUUAGCGUAAUGGUAUCGCGUCUCCCUCCUGAGGCGAAGACUGCGGGUUCGAGUCCCGUACGGUACG [G9A A21U A36G A40C A69U], which yeast fitness is on record?
Answer: ≤ 0.5

Question: With GUUCCGUUAGAGUAAUGGUAACGCGUCUCCCUCCUAAGGUGAAGACUCCGGGUUUGAGUCGCGUACGGAACG [G9A C11A A40U G48C C55U C61G] as the variant, how does the yeast fitness read?
Answer: ≤ 0.5

Question: For GUUCCGUUAGUGUAAUGGUAACGCGUUUCCCUCCUGAGGAGAAGACUGCGGGUUCGAGUCCCGUACGGAACG [G9A C11U C27U A36G], which yeast fitness is on record?
Answer: ≤ 0.5

Question: With GUUCCGUUAGUGUAAUGGUAACGCGUCUCCUUCCUAAGGAGAAGACUGCGGGUUCGAGUCCCGUACGGAACG [G9A C11U C31U] as the variant, how does the yeast fitness read?
Answer: 0.704

Question: Which yeast fitness does the source give for GUUCCGUGGGCGUAAUGGUAACGCGUCUCCCUCCUAAGGAGAAGACUGCCGGUUCGAGUCCCGUACGGAACG [U8G G50C] here?
Answer: ≤ 0.5

Question: For GUUCCGUUAGCGUAAUGGUAACGCGUCUCCCUCCUAAGGAGAAGACUGCGGGUUCGAGUCCCGUACGGUACG [G9A A69U], which yeast fitness is on record?
Answer: 1.04

Question: With GUUCCGUUAGCGUAAUGGUAACGCGUCUCCCUCCUAAGGAGAAGACUGCGGGUUCGAGUCCCGUACGGGACG [G9A A69G] as the variant, how does the yeast fitness read?
Answer: 0.953

Question: With GUUCCGUUAGCGUAUUGGUAACGCGUCUCCCUCCUAAGGAGAAGACUGCGGGUUCGAGACCCGUCCGGAACG [G9A A15U U59A A65C] as the variant, how does the yeast fitness read?
Answer: 0.654

Question: For GUUCCGUUAGCGUAAUGGUAACGCGUCUCCCUCCUGAGGAGAAGACUGCCGGUUCGAGUCCCGCACGGAACG [G9A A36G G50C U64C], which yeast fitness is on record?
Answer: 0.645

Question: With GUUCCGUUAGCGUAAUGGUAACGCGUCUCCCUCCUAAGGAGAAGUCUGCGGGUUCGAGUCCCGUACGGAUCG [G9A A45U A70U] as the variant, how does the yeast fitness read?
Answer: 1.01

Question: With GUUCCGUUAGCGUGAUGGUAACGCGUCUGCCUCCUAAGGAGAAGACUGCGGGUUCGAGUCCCGUACGGAACG [G9A A14G C29G] as the variant, how does the yeast fitness read?
Answer: ≤ 0.5

Question: With GUUCCGUUAGCGUAAUGGUAACGCGUCUCCCUCCUAAGGAGAAGGCUGCCGGUUCGAGUCCCGUACGGCACG [G9A A45G G50C A69C] as the variant, how does the yeast fitness read?
Answer: ≤ 0.5

Question: Which yeast fitness does the source give for GUUCCGUUAGCGUGAUGGUAACGCGUCUCCCUCCUAAGGAGAAGACUGCGGGUUCGAGUUCUGUACGGAACG [G9A A14G C60U C62U] here?
Answer: ≤ 0.5

Question: Which yeast fitness does the source give for GUUCCGUUAGCGUAAUGGUAACGCGUCUCCCUCCUAAGGAGAAGACUGCGGGUUCGGGUCCCGUACGGAACG [G9A A57G] here?
Answer: 0.933
